Experimental data: ChEMBL document CHEMBL1770108, “Design and synthesis of substituted N-(1,3-diphenyl-1H-pyrazol-5-yl)benzamides as positive allosteric modulators of the metabotropic glutamate receptor subtype 5” (Bioorg Med Chem Lett, 2011)

Key:
[1] = molecular target: T1, Metabotropic glutamate receptor 5 (Rattus norvegicus, UniProt P31424); test: Displacement of [3H]-MPEP from mGluR5 in rat brain; format: tissue-based
Summary of the method: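 Radioligand displacement binding using [3H]MPEP on rat brain membranes.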

[2] = molecular target: Metabotropic glutamate receptor 5 (Rattus norvegicus) (UniProt P31424); test: Agonist activity at rat mGluR5 expressed in HEK293T cells assessed as increase of glutamate-induced calcium flux by calcium fluorescence assay relative to control; format: functional, cell-based; conditions: HEK-293T
Chain of Metabotropic glutamate receptor 5 (Rattus norvegicus) (P31424 21-1203 limits assumed): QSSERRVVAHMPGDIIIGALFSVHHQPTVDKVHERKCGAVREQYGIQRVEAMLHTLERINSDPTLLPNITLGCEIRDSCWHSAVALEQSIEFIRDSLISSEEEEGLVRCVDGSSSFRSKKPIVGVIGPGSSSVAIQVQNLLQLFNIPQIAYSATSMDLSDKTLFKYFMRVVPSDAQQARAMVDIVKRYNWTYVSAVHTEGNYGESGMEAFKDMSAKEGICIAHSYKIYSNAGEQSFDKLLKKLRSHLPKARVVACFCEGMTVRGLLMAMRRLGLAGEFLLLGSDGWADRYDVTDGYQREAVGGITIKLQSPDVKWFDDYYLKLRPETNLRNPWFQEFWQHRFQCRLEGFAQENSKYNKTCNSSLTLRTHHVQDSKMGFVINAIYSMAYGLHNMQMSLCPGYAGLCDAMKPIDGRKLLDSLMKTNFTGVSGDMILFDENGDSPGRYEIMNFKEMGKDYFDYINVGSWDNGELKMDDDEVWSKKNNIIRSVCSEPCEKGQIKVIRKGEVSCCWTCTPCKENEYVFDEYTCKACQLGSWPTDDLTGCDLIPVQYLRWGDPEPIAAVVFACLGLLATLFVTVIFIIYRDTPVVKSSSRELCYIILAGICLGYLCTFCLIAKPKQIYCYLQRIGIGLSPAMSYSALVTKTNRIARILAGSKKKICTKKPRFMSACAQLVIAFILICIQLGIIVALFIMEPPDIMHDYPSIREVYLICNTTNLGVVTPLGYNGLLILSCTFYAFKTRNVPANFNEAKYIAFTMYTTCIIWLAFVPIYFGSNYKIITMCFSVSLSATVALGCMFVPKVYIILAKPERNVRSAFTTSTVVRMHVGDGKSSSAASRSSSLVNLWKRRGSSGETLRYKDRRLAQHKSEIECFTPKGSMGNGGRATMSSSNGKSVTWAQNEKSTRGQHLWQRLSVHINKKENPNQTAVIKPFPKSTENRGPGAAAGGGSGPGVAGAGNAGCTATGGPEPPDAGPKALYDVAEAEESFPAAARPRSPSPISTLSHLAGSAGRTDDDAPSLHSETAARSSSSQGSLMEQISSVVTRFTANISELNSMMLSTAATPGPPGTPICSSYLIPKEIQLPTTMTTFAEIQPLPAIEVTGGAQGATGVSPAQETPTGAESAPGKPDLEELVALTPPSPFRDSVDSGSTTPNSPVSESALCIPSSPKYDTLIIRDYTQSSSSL
Summary of the method: (§1)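 Rat mGluR5-expressing cells loaded with a calcium-sensitive fluorescent dye receive vehicle or test compound. After 2.5 min, an EC20 concentration of glutamate is added, then an EC80 concentration 1 min later. This triple-add protocol allows simultaneous detection of agonist, potentiator and antagonist activity. Intracellular calcium release is read kinetically in every well by an imaging plate reader.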

[3] = molecular target: T1, Metabotropic glutamate receptor 5; test: Agonist activity at rat mGluR5 expressed in HEK293T cells assessed as effect on glutamate-induced calcium flux by calcium fluorescence assay; format: functional, cell-based, HEK-293T; summary of the method: as §1
[4] = molecular target: T1, Metabotropic glutamate receptor 5; test: Antagonist activity at rat mGluR5 expressed in HEK293T cells assessed as inhibition of glutamate-induced calcium flux by calcium fluorescence assay; format: functional, cell-based, HEK-293T; summary of the method: as §1

T1 sequence (P31424 whole entry): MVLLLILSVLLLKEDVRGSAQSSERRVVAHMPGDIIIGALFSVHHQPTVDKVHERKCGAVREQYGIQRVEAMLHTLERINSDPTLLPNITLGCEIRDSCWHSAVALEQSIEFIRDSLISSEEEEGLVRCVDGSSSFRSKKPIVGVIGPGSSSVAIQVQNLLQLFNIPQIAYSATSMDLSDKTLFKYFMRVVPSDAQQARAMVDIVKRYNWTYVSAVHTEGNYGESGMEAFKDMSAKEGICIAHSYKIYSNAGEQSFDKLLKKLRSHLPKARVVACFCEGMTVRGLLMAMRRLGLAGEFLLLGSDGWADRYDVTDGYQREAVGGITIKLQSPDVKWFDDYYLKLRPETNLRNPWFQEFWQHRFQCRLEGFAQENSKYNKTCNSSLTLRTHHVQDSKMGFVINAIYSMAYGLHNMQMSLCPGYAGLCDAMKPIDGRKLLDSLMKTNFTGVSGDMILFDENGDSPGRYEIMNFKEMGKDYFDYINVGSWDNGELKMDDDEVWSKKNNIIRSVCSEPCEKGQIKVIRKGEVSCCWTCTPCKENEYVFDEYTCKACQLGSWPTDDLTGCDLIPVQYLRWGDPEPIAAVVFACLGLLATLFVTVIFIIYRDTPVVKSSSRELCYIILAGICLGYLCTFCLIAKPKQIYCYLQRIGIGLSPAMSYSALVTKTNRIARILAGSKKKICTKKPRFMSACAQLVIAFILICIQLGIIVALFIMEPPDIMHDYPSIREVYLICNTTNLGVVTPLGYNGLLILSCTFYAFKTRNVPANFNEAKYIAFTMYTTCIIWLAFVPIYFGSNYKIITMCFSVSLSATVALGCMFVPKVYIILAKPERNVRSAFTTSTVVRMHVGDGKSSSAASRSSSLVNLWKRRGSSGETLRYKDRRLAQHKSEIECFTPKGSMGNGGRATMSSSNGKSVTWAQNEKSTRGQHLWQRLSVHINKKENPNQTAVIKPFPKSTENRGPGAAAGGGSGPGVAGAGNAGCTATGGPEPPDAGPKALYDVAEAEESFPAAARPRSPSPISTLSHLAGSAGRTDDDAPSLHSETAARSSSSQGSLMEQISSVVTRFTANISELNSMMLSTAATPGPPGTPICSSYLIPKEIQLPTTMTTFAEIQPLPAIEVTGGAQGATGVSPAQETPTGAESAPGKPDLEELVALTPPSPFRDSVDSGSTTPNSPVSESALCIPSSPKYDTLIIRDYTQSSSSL

Ki [1] [µM]	Activity [2] [%]	EC50 [3] [µM]	IC50 [4] [µM]	Structure (SMILES)
> 10	50.2	2.17	–	N#Cc1cc(C(=O)Nc2cc(-c3ccccc3)nn2-c2ccccc2Cl)ccc1-c1cccc2ccccc12
2.83	–	–	4.17	Cc1ccc(NC(=O)c2cc(F)cc(C#N)c2)nc1
0.037	61.8	4.14	–	N#Cc1cc(C(=O)Nc2cc(-c3ccccc3)nn2-c2ccccc2Cl)ccc1-c1ccccc1
2.06	–	> 30	–	N#Cc1cc(C(=O)Nc2cc(-c3ccccc3)nn2-c2ccccc2Cl)ccc1-c1cccc(F)c1
0.325	–	–	0.165	CCCc1cccc(NC(=O)c2cc(F)cc(C#N)c2)n1
1.05	–	–	1.55	CCCCc1cccc(NC(=O)c2cc(F)cc(C#N)c2)n1
0.023	68	2.43	–	N#Cc1cc(C(=O)Nc2cc(-c3ccccc3)nn2-c2ccccc2Cl)ccc1-c1ccc(F)cc1
0.344	67.6	0.646	–	O=C(Nc1cc(-c2ccccc2)nn1-c1ccccc1Cl)c1cc(-c2cc(F)cc(F)c2)ccn1
0.762	–	–	0.169	CCc1cccc(NC(=O)c2cc(F)cc(C#N)c2)n1
